{
  "source": "ChEMBL document CHEMBL1140884",
  "about": "“Oligodeoxyribonucleotide-based antagonists for Toll-like receptors 7 and 9” (2009)",
  "key": {"[1]": {"target": "T1, Toll-like receptor 9 (Mus musculus) (UniProt Q9EQU3)", "T1 sequence (whole entry)": "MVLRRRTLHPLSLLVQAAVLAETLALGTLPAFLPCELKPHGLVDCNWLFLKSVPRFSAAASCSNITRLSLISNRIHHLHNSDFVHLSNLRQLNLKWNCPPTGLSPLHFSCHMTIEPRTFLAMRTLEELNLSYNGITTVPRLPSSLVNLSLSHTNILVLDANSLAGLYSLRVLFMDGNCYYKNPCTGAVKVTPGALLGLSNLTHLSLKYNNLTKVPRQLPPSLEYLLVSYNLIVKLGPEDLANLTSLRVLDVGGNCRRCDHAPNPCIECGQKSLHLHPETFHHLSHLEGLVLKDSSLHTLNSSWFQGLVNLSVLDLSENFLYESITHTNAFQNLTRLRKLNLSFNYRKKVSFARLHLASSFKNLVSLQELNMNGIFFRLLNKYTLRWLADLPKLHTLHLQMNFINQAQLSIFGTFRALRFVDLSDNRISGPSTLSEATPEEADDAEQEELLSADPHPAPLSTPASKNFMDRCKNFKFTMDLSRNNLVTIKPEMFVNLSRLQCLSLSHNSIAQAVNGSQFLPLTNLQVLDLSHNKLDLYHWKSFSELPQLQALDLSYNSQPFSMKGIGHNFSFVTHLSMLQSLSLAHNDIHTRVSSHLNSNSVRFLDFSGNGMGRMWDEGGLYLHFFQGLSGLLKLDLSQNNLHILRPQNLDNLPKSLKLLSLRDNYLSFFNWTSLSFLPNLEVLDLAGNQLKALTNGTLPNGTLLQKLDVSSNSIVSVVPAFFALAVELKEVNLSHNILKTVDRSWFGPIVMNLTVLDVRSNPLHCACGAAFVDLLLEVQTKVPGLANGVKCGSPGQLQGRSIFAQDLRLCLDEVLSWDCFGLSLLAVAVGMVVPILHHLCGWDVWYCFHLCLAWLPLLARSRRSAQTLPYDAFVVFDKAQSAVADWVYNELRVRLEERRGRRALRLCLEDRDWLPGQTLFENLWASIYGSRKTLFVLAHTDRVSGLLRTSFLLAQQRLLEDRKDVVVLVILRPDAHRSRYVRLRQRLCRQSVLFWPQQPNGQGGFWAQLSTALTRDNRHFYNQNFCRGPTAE", "assay": "Agonist activity at mouse TLR9 expressed in HEK293 cells assessed as activation of NF-kappaB at 10 ug/mL by SEAP reporter gene assay", "assay_type": "functional, cell-based", "in_short": "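HEK293 cells stably expressing mouse TLR9 were transiently transfected with a SEAP reporter for 6 h. Compounds were added at 10 µg/mL for 18 h. SEAP was read with Quanti-Blue substrate and expressed as fold change in NF-κB activity.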"}, "[2]": {"target": "T1, Toll-like receptor 9 (Mus musculus)", "assay": "Antagonist activity at mouse TLR9 expressed in HEK293 cells assessed as inhibition of 5'-CTATCTGACGTTCTCTGT-3'-induced NF-kappaB activation by SEAP reporter gene assay", "assay_type": "functional, cell-based", "in_short": "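Mouse TLR9-HEK293 cells were transfected with a SEAP reporter for 6 h. They were then stimulated for 18 h with agonist (0.25 or 0.5 µg/mL) plus increasing antagonist concentrations or set agonist:antagonist ratios. Quanti-Blue read-out, reported as % NF-κB activity with agonist alone as 100%.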"}, "Mus musculus [3]": {"test_system": "Mus musculus", "assay": "Induction of IL6 secretion in C57BL/6 mouse at 20 mg/kg, sc", "assay_type": "functional, organism-based", "set-up": "dose 20 mg/kg", "in_short": "(§1)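 Female C57BL/6 mice, 6–8 weeks old (n=3), were injected sc with single compounds at 0.25 or 20 mg/kg. Serum was collected by retro-orbital bleed 2 h later and cytokines were measured by Luminex mouse 20-plex assay.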"}, "Mus musculus [4]": {"test_system": "Mus musculus", "assay": "Induction of cytokine MIG secretion in C57BL/6 mouse at 20 mg/kg, sc", "assay_type": "functional, organism-based", "set-up": "dose 20 mg/kg", "in_short": "as §1"}, "Mus musculus [5]": {"test_system": "Mus musculus", "assay": "Induction of cytokine MCP1 secretion in C57BL/6 mouse at 20 mg/kg, sc", "assay_type": "functional, organism-based", "set-up": "dose 20 mg/kg", "in_short": "as §1"}, "Mus musculus [6]": {"test_system": "Mus musculus", "assay": "Induction of cytokine KC secretion in C57BL/6 mouse at 20 mg/kg, sc", "assay_type": "functional, organism-based", "set-up": "dose 20 mg/kg", "in_short": "as §1"}, "Mus musculus [7]": {"test_system": "Mus musculus", "assay": "Induction of IP10 secretion in C57BL/6 mouse at 20 mg/kg, sc", "assay_type": "functional, organism-based", "set-up": "dose 20 mg/kg", "in_short": "as §1"}, "Mus musculus [8]": {"test_system": "Mus musculus", "assay": "Induction of IL10 secretion in C57BL/6 mouse at 20 mg/kg, sc", "assay_type": "functional, organism-based", "set-up": "dose 20 mg/kg", "in_short": "as §1"}, "Mus musculus [9]": {"test_system": "Mus musculus", "assay": "Induction of IL12 secretion in C57BL/6 mouse at 20 mg/kg, sc", "assay_type": "functional, organism-based", "set-up": "dose 20 mg/kg", "in_short": "as §1"}, "Mus musculus [10]": {"species_on_record": "Mus musculus", "assay": "Inhibition of 5'-TCTGACRTTCT-X-TCTTRCAGTCT-3'-induced IL12 production in C57BL/6 mouse measured after 2 hrs of induction by ELISA", "assay_type": "functional, organism-based", "in_short": "(§2)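 C57BL/6 mice (n=3) were given TLR9 agonist 0.25 mg/kg sc in the left flank and various antagonist doses sc in the right flank at the same time. Serum IL-12 was measured by sandwich ELISA 2 h after agonist.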"}, "Mus musculus [11]": {"species_on_record": "Mus musculus", "assay": "Inhibition of 5'-TCTGACRTTCT-X-TCTTRCAGTCT-3'-induced IL12 production in C57BL/6 mouse at 1:4 agonist to drug ratio by ELISA", "assay_type": "functional, organism-based", "in_short": "as §2"}, "Mus musculus [12]": {"test_system": "Mus musculus", "assay": "Inhibition of 5'-TCTGACRTTCT-X-TCTTRCAGTCT-3'-induced IL12 production in C57BL/6 mouse treated 6 hrs of induction and measured after 2 hrs at 2 mg/kg, sc", "assay_type": "functional", "conditions": "C57BL/6, sc, route subcutaneous", "in_short": "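Mice received antagonist sc at a low or high dose, then TLR9 agonist sc 6 h later. Serum IL-12 was determined 2 h after agonist administration.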"}, "Mus musculus [13]": {"test_system": "Mus musculus", "assay": "Inhibition of 5-TCTGACRTTCT-X-TCTTRCAGTCT-3-induced IL12 production in C57BL/6 mouse treated 6 hrs of induction and measured after 2 hrs at 20 mg/kg, sc", "assay_type": "functional", "conditions": "C57BL/6, sc, route subcutaneous"}, "Mus musculus [14]": {"test_system": "Mus musculus", "assay": "Inhibition of 5-TCTGACRTTCT-X-TCTTRCAGTCT-3-induced IL12 production in C57BL/6 mouse at 20 mg/kg, sc up to 168 hrs", "assay_type": "functional, organism-based", "set-up": "dose 20 mg/kg", "in_short": "(§3)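 Female C57BL/6 mice, 6-8 weeks, n = 3, given antagonist 20 mg/kg sc. TLR9 agonist at 0.25 mg/kg sc at various intervals afterward; blood taken 2 h after agonist and serum IL-12 measured by sandwich ELISA. Representative of more than six independent experiments.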"}, "Mus musculus [15]": {"test_system": "Mus musculus", "assay": "Inhibition of 5-TCTGACRTTCT-X-TCTTRCAGTCT-3-induced IL12 production in C57BL/6 mouse at 20 mg/kg, sc up to 120 hrs", "assay_type": "functional", "conditions": "C57BL/6, sc, route subcutaneous", "in_short": "as §3"}},
  "note": "Calls of active or inactive are those of the source. No cut-off for these calls is given here.",
  "data": [
    {"smiles": "CO[C@@H]1[C@H](OP(=O)(S)OC[C@H]2O[C@@H](n3ccc(N)nc3=O)C[C@@H]2OP(=O)(S)OC[C@H]2O[C@@H](n3cnc4c(=O)[nH]c(N)nc43)C[C@@H]2OP(=O)(S)OC[C@H]2O[C@@H](n3cc(C)c(=O)[nH]c3=O)C[C@@H]2OP(=O)(S)OC[C@H]2O[C@@H](n3cc(C)c(=O)[nH]c3=O)C[C@@H]2OP(=O)(S)OC[C@H]2O[C@@H](n3ccc(N)nc3=O)C[C@@H]2OP(=O)(S)OC[C@H]2O[C@@H](n3cc(C)c(=O)[nH]c3=O)C[C@@H]2OP(=O)(S)OC[C@H]2O[C@@H](n3ccc(N)nc3=O)C[C@@H]2OP(=O)(S)OC[C@H]2O[C@@H](n3cc(C)c(=O)[nH]c3=O)C[C@@H]2OP(=O)(S)OC[C@H]2O[C@@H](n3cnc4c(=O)[nH]c(N)nc43)C[C@@H]2OP(=O)(S)OC[C@H]2O[C@@H](n3cc(C)c(=O)[nH]c3=O)C[C@@H]2O)[C@@H](COP(=O)(S)O[C@H]2[C@@H](OC)[C@H](n3cnc4c(=O)[nH]c(N)nc43)O[C@@H]2COP(=O)(S)O[C@H]2C[C@H](n3cc(C)c(=O)[nH]c3=O)O[C@@H]2COP(=O)(S)O[C@H]2C[C@H](n3ccc(N)nc3=O)O[C@@H]2COP(=O)(S)O[C@H]2C[C@H](n3cc(C)c(=O)[nH]c3=O)O[C@@H]2COP(=O)(S)O[C@H]2C[C@H](n3cnc4c(N)ncnc43)O[C@@H]2COP(=O)(S)O[C@H]2C[C@H](n3cc(C)c(=O)[nH]c3=O)O[C@@H]2COP(=O)(S)O[C@@H]2C[C@@H](n3ccc(N)nc3=O)O[C@H]2CO)O[C@H]1n1cnc2c(N)ncnc21", "note": "(stereo not given in full)", "values": [
      {"measurement": "Activity", "setting": "[1]", "value": "inactive"},
      {"measurement": "Activity", "setting": "[2]", "value": "Dose-dependent effect"},
      {"measurement": "Activity", "setting": "Mus musculus [3]", "value": "inactive"},
      {"measurement": "Activity", "setting": "Mus musculus [4]", "value": "inactive"},
      {"measurement": "Activity", "setting": "Mus musculus [5]", "value": "inactive"},
      {"measurement": "Activity", "setting": "Mus musculus [6]", "value": "inactive"},
      {"measurement": "Activity", "setting": "Mus musculus [7]", "value": "inactive"},
      {"measurement": "Activity", "setting": "Mus musculus [8]", "value": "inactive"},
      {"measurement": "Activity", "setting": "Mus musculus [9]", "value": "inactive"},
      {"measurement": "Activity", "setting": "Mus musculus [10]", "value": "Dose-dependent effect"},
      {"measurement": "Activity", "setting": "Mus musculus [11]", "value": "Active"},
      {"measurement": "inhibition in vivo at 2 mg/kg", "setting": "Mus musculus [12]", "value": 50, "unit": "%"},
      {"measurement": "inhibition in vivo at 20 mg/kg", "setting": "Mus musculus [13]", "value": 90, "unit": "%"},
      {"measurement": "Activity", "setting": "Mus musculus [14]", "value": "Active"},
      {"measurement": "inhibition in vivo at 20 mg/kg", "setting": "Mus musculus [15]", "value": 50, "unit": "%"}
    ]}
  ]
}
